In ChEMBL document CHEMBL1152376, “N-[(Dihydroxyphenyl)acyl]serotonins as potent inhibitors of tyrosinase from mouse and human melanoma cells” (Bioorg Med Chem Lett, 2009):
The source made the active and inactive calls. No cut-off for these calls is given here.

Experiments:
Tyrosinase [1] = biological target: T1, Tyrosinase (Mus musculus, UniProt P11344); assay: Inhibition of catecholase activity of tyrosinase in mouse B16 cells assessed as dopachrome formation; format: cell-based
T1 sequence (P11344 whole entry): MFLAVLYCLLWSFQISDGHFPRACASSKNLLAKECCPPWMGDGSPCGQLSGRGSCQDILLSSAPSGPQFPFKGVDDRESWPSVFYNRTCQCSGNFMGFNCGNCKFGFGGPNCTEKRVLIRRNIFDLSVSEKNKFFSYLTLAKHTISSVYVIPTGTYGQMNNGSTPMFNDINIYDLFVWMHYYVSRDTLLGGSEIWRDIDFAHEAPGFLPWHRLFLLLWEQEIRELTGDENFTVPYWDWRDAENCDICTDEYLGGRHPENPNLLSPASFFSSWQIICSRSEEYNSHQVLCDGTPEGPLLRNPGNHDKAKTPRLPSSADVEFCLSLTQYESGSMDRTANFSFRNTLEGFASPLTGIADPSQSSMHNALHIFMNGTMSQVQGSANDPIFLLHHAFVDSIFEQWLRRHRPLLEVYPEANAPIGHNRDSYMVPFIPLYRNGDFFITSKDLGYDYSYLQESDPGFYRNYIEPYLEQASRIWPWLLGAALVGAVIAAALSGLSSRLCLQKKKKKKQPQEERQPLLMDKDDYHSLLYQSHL

[2] = Cytotoxicity against mouse B16 cells assessed as cell viability at 20 uM after 2 days by tetrazolium reduction assay; format: cell-based; conditions: read-out: Activity
Method in brief: (§1)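 B16 cells seeded at 1.5 × 10⁴ per well, cultured 1 day, then given compound in ethanol (stock 0–10 mM) and incubated 2 days. Medium aspirated and viability measured with a tetrazolium reagent. Values are means of 8 or 9 wells, with Student's t-test against control.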

B16 [3] = assay: Cytotoxicity against mouse B16 cells assessed as cell viability at < 30 uM after 2 days by tetrazolium reduction assay; format: cell-based; conditions: b16, 48 h; method in brief: as §1
B16 [4] = assay: Antimelanogenic activity in mouse B16 cells assessed as inhibition of extracellular melanin formation after 2 days; conditions: B16, 48 h
B16 [5] = assay: Ratio of IC50 of drug to IC50 of kojic acid for antimelanogenic activity in mouse B16 cells; format: functional
Method in brief: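 B16 cells (1.5 × 10⁴ per well) were cultured 1 day, given compound in ethanol (stock 0–10 mM), and incubated 2 days. Medium darkening from extracellular melanin was read at 415 nm and IC50 derived.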

B16 [6] = assay: Antimelanogenic activity in mouse B16 cells assessed as inhibition of intracellular melanin accumulation at 2 to 40 uM after 2 days; format: functional, cell-based
Method in brief: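 B16 cells grown in DMEM with 15% FBS, seeded at 7.5 × 10⁴ cells per well, cultured 1 day, then given compound in ethanol and incubated 2 days. Cells scraped, washed with PBS and sonicated in 0.2 ml 1 N NaOH. Intracellular melanin read as homogenate absorbance at 415 nm, expressed as % control.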

[7] = Antimelanogenic activity in human HMVII cells assessed as inhibition of intracellular melanin accumulation at 20 to 40 uM after 2 days; format: functional, HMV-2
[8] = Cytotoxicity against human HMVII cells assessed as cell viability at 40 uM after 2 days by tetrazolium reduction assay; format: cell-based; conditions: hmv-2, 48 h
Method in brief: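 HMV-II cells given compound in ethanol and incubated 2 days, then viability measured by tetrazolium reduction. Values are % control, mean ± SEM (n = 3–4) from a representative repeated experiment.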

Tyrosinase [9] = biological target: T1, Tyrosinase; assay: Apparent noncompetitive inhibition of catecholase activity of tyrosinase in mouse B16 cells by Lineweaver-Burke plot analysis; format: cell-based; conditions: read-out: Ki(app)
Method in brief: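 Tyrosinase extracted from B16 cells (DMEM, 15% FBS) was assayed with L-DOPA in 50 mM phosphate buffer pH 6.8 at 37 °C. Dopachrome formation over 5 min was read at 475 nm (ε = 3700 M⁻¹ cm⁻¹). Inhibitor was tested at several fixed levels (e.g. 0–70 µM), L-DOPA was varied, Lineweaver–Burk lines were fitted by least squares, and apparent Ki was derived.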

B16 [10] = assay: Cytotoxicity against mouse B16 cells assessed as cell viability at 10 to 30 uM after 2 days by tetrazolium reduction assay; format: cell-based; conditions: b16, 48 h; method in brief: as §1
[11] = Cytotoxicity against mouse B16 cells assessed as cell viability at 200 uM after 2 days by tetrazolium reduction assay; format: cell-based; conditions: read-out: Activity
Method in brief: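 B16 mouse melanoma cells in DMEM with 15% FBS, seeded at 1.5 × 10⁴ cells per well and cultured 1 day. Compound then added in ethanol and incubated 2 days. Medium aspirated and viability read with a tetrazolium reagent. Means of 8 or 9 wells, Student's t-test versus control.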

[12] = biological target: T2, Tyrosinase (Mus musculus) (UniProt P11344); assay: Inhibition of catecholase activity of tyrosinase in mouse B16 cells assessed as residual activity at […] preincubated for 5 to 30 mins in absence of L-DOPA substrate; format: cell-based
T2 sequence (whole entry): T1 sequence (P11344 whole entry)
Method in brief: (§2)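 Enzyme was preincubated with inhibitor (added in ethanol as a 20 mM stock) in 50 mM phosphate buffer pH 6.8, with or without 0.125 mM L-DOPA, at 37 °C for 5, 10, 20 or 30 min. Buffer containing 5.3 mM L-DOPA was then added and dopachrome read at 475 nm. Control (=100) was 31 min preincubation without inhibitor; mean ± sd, n = 3.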

[13] = biological target: T2, Tyrosinase (Mus musculus); assay: Inhibition of catecholase activity of tyrosinase in mouse B16 cells assessed as residual activity at […] measured after preincubation presence of L-DOPA substrate; format: cell-based; conditions: TDE = time-dependent effect; method in brief: as §2

IC50 (Tyrosinase [1]) [µM] | IC50 (B16 [4]) [µM] | SMILES | viability at 48 h, 20 µM [2] [%] | Activity (B16 [10]) | further results
28 | 15 | O=C(/C=C/c1ccc(O)c(O)c1)NCCc1c[nH]c2ccc(O)cc12 [N-CAFFEOYLSEROTONIN] | 99 | – | Activity (B16 [3]): Non-toxic
233 | > 30 | O=C(NCCc1c[nH]c2ccc(O)cc12)c1ccc(O)cc1 | 100 | – | –
211 | > 30 | COc1cc(C(=O)NCCc2c[nH]c3ccc(O)cc23)ccc1O | 93 | – | Activity (B16 [3]): Non-toxic
– | > 30 | O=C(NCCc1c[nH]c2ccccc12)c1ccc(O)cc1 | 94 | – | –
73 | 3 | O=C(NCCc1c[nH]c2ccc(O)cc12)c1ccc(O)c(O)c1 | 99 | – | Ratio IC50 (B16 [5]): 40; Activity (B16 [6]): inactive; inhibition (INH) [7]: 20%; Activity [8]: Toxic; Ki (Tyrosinase [9]): 64 µM; Activity (B16 [3]): Non-toxic
– | – | O=C(NCCc1c[nH]c2ccccc12)c1ccc(O)c(O)c1 | 69 | Toxic | –
– | – | O=C(NCCc1ccc(O)cc1)c1ccc(O)c(O)c1 | 88 | Toxic | –
42 | 15 | O=C(NCCc1c[nH]c2ccc(O)cc12)c1ccc(O)cc1O | 101 | – | Activity (B16 [3]): Non-toxic
216 | 23 | COc1cc(/C=C/C(=O)NCCc2c[nH]c3ccc(O)cc23)ccc1O [N-FERULOYL SEROTONIN] | 100 | – | Activity (B16 [3]): Non-toxic
– | – | O=C(NCCc1c[nH]c2ccccc12)c1ccccc1 | 85 | Toxic | –
– | – | O=C(/C=C/c1ccc(O)c(O)c1)NCCc1ccc(O)cc1 | 84 | Toxic | –
– | > 30 | COc1cc(/C=C/C(=O)NCCc2c[nH]c3ccccc23)ccc1O | 102 | – | –
– | – | O=C(/C=C/c1ccc(O)c(O)c1)NCCc1c[nH]c2ccccc12 | 54 | Toxic | –
– | – | NC(=O)c1ccc(O)c(O)c1 [PROTOCATECHUAMIDE] | – | – | Ki (Tyrosinase [9]; in the assay text read “Competitive” for “Apparent noncompetitive”): 3700 µM
333 | > 30 | O=C(NCCc1c[nH]c2ccc(O)cc12)c1ccccc1 | 96 | – | –
311 | > 30 | CC(=O)NCCc1c[nH]c2ccc(O)cc12 [ACETYLSEROTONIN] | 93 | – | Ki (Tyrosinase [9]): 240 µM; Activity [12]: Active; Activity [13]: tde
– | – | COc1ccc2[nH]cc(CCNC(=O)/C=C/c3ccc(O)c(O)c3)c2c1 | 41 | Toxic | –
68 | 13 | Oc1ccc2[nH]ccc2c1 | 100 | – | –

SMILES | IC50 (Tyrosinase [1]) [µM] | IC50 (B16 [4]) [µM] | viability at 48 h, 20 µM [2] [%] | Activity (B16 [10]) | further results
O=c1cc(CO)occ1O [KOJIC ACID] | – | 111 | – | – | viability at 48 h, 200 µM [11]: 99%
NCCc1c[nH]c2ccc(O)cc12 [SEROTONIN] | 550 | > 30 | 101 | – | –
